Laboratory results published in ChEMBL document CHEMBL5335784, “Discovery of a novel 1,3,4-oxadiazol-2-one-based NLRP3 inhibitor as a pharmacological agent to mitigate cardiac and metabolic complications in an experimental model of diet-induced metaflammation” (Eur J Med Chem, 2023).
Activity calls are given as the source filed them. The calls are words filed in the database; no cut-off is given here.

Columns and labels:
[1] = Effect on glyco-metabolic profile in standard diet fed Wistar rat assessed as effect on HDL cholesterol level in plasma at 20 mg/kg/day, ip administered for 4 weeks; format: toxicity, organism-based; settings: in vivo, 672 h
Summary of the method: (§1)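 Rats fed HFD or SD for 12 weeks, dosed 20 mg/kg/day i.p. in saline/2% DMSO/5% Cremophor-EL during the final 28 days. Serum obtained after sacrifice by centrifuging blood at 2000 x g, 10 min, 4 °C. Glucose read by glucometer; total, HDL and LDL cholesterol and triglycerides measured with commercial kits. n=6–7 per group.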

[2] = Effect on glyco-metabolic profile in standard diet fed Wistar rat assessed as effect on LDL cholesterol level in plasma at 20 mg/kg/day, ip administered for 4 weeks; format: toxicity, organism-based; settings: in vivo, 672 h; summary of the method: as §1
[3] = Stability of the compound in saline solution containing 2% DMSO and 5% Cremophor-EL measured at 4 degC for more than 7 days by RP-HPLC analysis; format: physicochemical; settings: buffer, 168 h; time 7 day
Summary of the method: (§2)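 A 2 mg/mL solution in saline with 2% DMSO and 5% Cremophor-EL was kept at 4 °C or 25 °C for 7 days and analysed daily by RP-HPLC at 226/254 nm.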

Rattus norvegicus [4] = assay: Antiinflammatory activity against high fat diet fed-induced metaflammation Wistar rat model assessed as reduction in HFD-induced anthropometric alterations by measuring reduction in perirenal fat deposition at 20 mg/kg/day, ip administered for 4 weeks; format: functional, organism-based
Summary of the method: (§3)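 Male Wistar rats on high-fat diet (60% kcal fat) or standard diet for 12 weeks; 20 mg/kg/day i.p. or vehicle (saline, 2% DMSO, 5% Cremophor-EL) over the last 28 days. Body weight recorded weekly. After sacrifice, abdominal, epididymal, retroperitoneal and perirenal fat, liver and heart excised and weighed. Cardiac somatic index = heart weight/body weight ×100. n=6–7 per group.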

Rattus norvegicus [5] = assay: (§4) Inhibition of ischemia/reperfusion-induced oxidative stress in ischemia/reperfusion-induced myocardial injury and standard diet fed Wistar rat model assessed as decrease in cardiac MDA level at 20 mg/kg/day, ip administered for 4 weeks followed by excised heart exposed to global ischemia for 30 mins and reperfusion for 120 mins by TBARS assay; format: functional, organism-based
Summary of the method: (§5)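 Same rat diet, dosing and Langendorff ischemia/reperfusion protocol. LV homogenized 10% w/v in 0.9% KCl pH 7.4. Homogenate heated at 100 °C for 15 min with TCA and TBA plus butylated hydroxytoluene, centrifuged, and read at […]. MDA expressed as nmol/g heart tissue, compared with sham hearts perfused for 190 min.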

Rattus norvegicus [6] = assay: Cardioprotective activity against ischemia/reperfusion-induced myocardial injury and high diet fed obese Wistar rat model assessed as decrease in LDH activity in coronary effluents at 20 mg/kg/day, ip administered for 4 weeks followed by excised heart exposed to global ischemia for 30 mins and reperfusion for 120 mins and measured during first 20 mins of reperfusion by spectrophotometric analysis; format: functional, organism-based
Summary of the method: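 HFD or SD rats, dosed 20 mg/kg/day i.p. for the final 28 days, anaesthetised with ethyl carbamate (2 g/kg i.p.). Hearts Langendorff-perfused with Krebs–Henseleit buffer (pH 7.4, 37 °C, 12 ml/min); 40 min stabilization, 30 min global no-flow ischemia, 120 min reperfusion. Coronary effluent collected on ice before ischemia and at 10, 20, 30 min reperfusion; LDH activity by McQueen method. n=6–7.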

Rattus norvegicus [7] = assay: as §4, with “inflammation” for “oxidative stress”, “high fat” for “standard”, “fed obese” for “fed”, “TNF-alpha” for “MDA”, “ELISA” for “TBARS assay”; format: functional, organism-based
Summary of the method: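 Male Wistar rats on standard or 60% kcal fat diet for 12 weeks; last 28 days i.p. 20 mg/kg/day in saline with 2% DMSO and 5% Cremophor-EL, or vehicle. Hearts perfused by Langendorff with KH buffer at 12 ml/min, 37°C, then 40 min stabilization, 30 min global no-flow ischemia and 120 min reperfusion. Cytokines measured in LV tissue; n=6–7 per group.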

Rattus norvegicus [8] = assay: (§6) Cardioprotective activity against myocardial ischemia/reperfusion injury-induced contractile impairment and standard diet fed Wistar rat model assessed as left ventricular end diastolic pressure at 20 mg/kg/day, ip administered for 4 weeks followed by excised heart exposed to global ischemia for 30 mins and reperfusion for 120 mins and measured at the end of reperfusion (reference value: 21 +/-2 mmHg); format: functional
[9] = n-Octanol/water distribution coefficient, log D of the compound at pH 7.4 measured after 4 hrs by shake flask method; format: physicochemical
Summary of the method: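 Shake-flask at room temperature between n-octanol and 50 mM phosphate buffer pH 7.4, ionic strength 0.15 M KCl. Phases were pre-saturated by 4 h shaking. Compound at about 0.1 mg/ml in buffer, shaken about 20 min with n-octanol, then centrifuged at 10000 rpm for 10 min.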

[10] = Stability of the compound in saline solution containing 2% DMSO and 5% Cremophor-EL measured at 25 degC for more than 7 days by RP-HPLC analysis; format: physicochemical; settings: buffer, 168 h; time 7 day; summary of the method: as §2
Rattus norvegicus [11] = assay: as §6, with “developed LVP recovery” for “left ventricular end diastolic pressure”, “43 +/-7” for “21 +/-2”; format: functional
[12] = Effect on glyco-metabolic profile in standard diet fed Wistar rat assessed as effect on triglyceride level in plasma at 20 mg/kg/day, ip administered for 4 weeks; format: toxicity, organism-based; settings: in vivo, 672 h; summary of the method: as §1
Rattus norvegicus [13] = assay: as §4, with “NLRP3 inflammasome activation” for “oxidative stress”, “NLRP3 protein expression” for “cardiac MDA level”, “immunoblot analysis” for “TBARS assay”; format: functional, organism-based
Summary of the method: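 Left ventricles from Langendorff hearts (30 min global ischemia/120 min reperfusion) of HFD or SD rats dosed 20 mg/kg/day i.p. for the final 28 days. Tissue homogenized in RIPA buffer with protease/phosphatase inhibitors. 50 μg protein run on 8% SDS-PAGE and immunoblotted for NLRP3 (1:500), normalized to β-actin by densitometry; n=4 per group.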

Rattus norvegicus [14] = assay: as §4, with “high fat” for “standard”, “fed obese” for “fed”; format: functional, organism-based; summary of the method: as §5
Rattus norvegicus [15] = assay: Antiinflammatory activity against high fat diet fed-induced metaflammation Wistar rat model assessed as reduction in HFD-induced anthropometric alterations by measuring reduction in liver weight at 20 mg/kg/day, ip administered for 4 weeks; format: functional, organism-based; summary of the method: as §3
Rattus norvegicus [16] = assay: as §4, with “increase” for “decrease”, “SOD activity” for “MDA level”, “mins” for “mins by TBARS assay”; format: functional, organism-based
Summary of the method: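 Same rat diet, dosing and ischemia/reperfusion protocol. LV homogenized in 50 mM Tris-HCl pH 8.2 with 1 mM DTPA and centrifuged at 20,000 x g for 20 min. Supernatant mixed with 0.2 mM pyrogallol, autoxidation followed at 420 nm for 3 min. Activity given as % pyrogallol autoxidation relative to sham; 1 U inhibits the rate by 50%.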

[17] = Effect on developed LVP recovery in high diet fed obese Wistar rat model at 20 mg/kg/day, ip administered for 4 weeks (reference value: 54 +/-6 mmHg); format: toxicity, organism-based; settings: in vivo, 672 h
Rattus norvegicus [18] = assay: Antiinflammatory activity against high fat diet fed-induced metaflammation Wistar rat model assessed as reduction in HFD-induced anthropometric alterations by measuring reduction in cardiac somatic index at 20 mg/kg/day, ip administered for 4 weeks; format: functional, organism-based; summary of the method: as §3
Rattus norvegicus [19] = assay: as §6, with “high fat” for “standard”, “fed obese” for “fed”, “developed LVP recovery” for “left ventricular end diastolic pressure”, “32 +/-4” for “21 +/-2”; format: functional

Stability [3]: Stable
logD at 4 h [9]: 2.03
Stability [10]: Stable
Structure (SMILES): CCOC(=O)Cn1nc(Cc2ccccc2Cl)oc1=O
Activity [1]: Non-Toxic
Activity [2]: Non-Toxic
Activity (Rattus norvegicus [4]): Active
inhibition (Rattus norvegicus [5]): Active
Activity (Rattus norvegicus [6]): Active
inhibition (Rattus norvegicus [7]): Active
Activity (Rattus norvegicus [8]): 13 mmHg
Activity (Rattus norvegicus [11]): 80 mmHg
Activity [12]: Non-Toxic
inhibition (Rattus norvegicus [13]): Active
inhibition (Rattus norvegicus [14]): Active
Activity (Rattus norvegicus [15]): Active
inhibition (Rattus norvegicus [16]): Active
Activity [17]: 64 mmHg
Activity (Rattus norvegicus [18]): Active
Activity (Rattus norvegicus [19]): 65 mmHg
